In the library only some 3.3% were active in any assay of this set; here they are far more common.
HTR1A agonist: human 5-HT1a receptor agonists, primary screen, cell-based, CHO, Ga15 NFAT-bla reporter; CHO 5-HT1a Ga15 NFAT-bla reporter, FRET ratio; 0% basal, 100% maximal reference agonist; 0.56% of 65,000 active; activation, % at 10 µM; AID 567, 2006;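 active means activation above the screen-wide mean activation plus 3 SD, cut at about 19% in these data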;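 further: 0% = DMSO wells and 100% = 5-CT at EC100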
Target sequence (P08908 whole entry, looked up): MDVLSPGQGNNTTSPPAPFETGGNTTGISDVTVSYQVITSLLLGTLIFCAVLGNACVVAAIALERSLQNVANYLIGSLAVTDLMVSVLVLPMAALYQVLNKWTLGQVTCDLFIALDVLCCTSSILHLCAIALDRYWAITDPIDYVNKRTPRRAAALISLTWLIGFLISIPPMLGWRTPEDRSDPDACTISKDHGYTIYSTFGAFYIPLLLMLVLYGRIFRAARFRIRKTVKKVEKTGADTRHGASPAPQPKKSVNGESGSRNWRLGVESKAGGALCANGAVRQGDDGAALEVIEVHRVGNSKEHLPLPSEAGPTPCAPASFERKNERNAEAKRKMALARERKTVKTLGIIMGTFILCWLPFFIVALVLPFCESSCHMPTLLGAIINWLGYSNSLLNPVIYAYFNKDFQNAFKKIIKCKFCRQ
5HT1E ag: 5-HT1E receptor agonists, primary screen, cell-based, HTS; CHO 5-HT1E Ga15 NFAT-bla reporter, FRET; 0% DMSO wells, 100% control agonist wells; activation, % at 6 µM; 0.69% of 65,000 active; AID 574, 2007;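 active means activation above a set limit, the screen-wide mean activation plus 3 SD, cut at about 8.5% in these data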;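 further: 100% = positive control agonist at 1 µM giving full maximal response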
HEK293 NFkB inh: inhibitors of PMA/ionomycin-induced NF-kB reporter, primary screen, antigen receptor NF-kB inhibitor project, cell-based, HEK-293 luciferase reporter, luminescence; AID 465, 2006; HEK-293 NF-kB luciferase reporter; 0.21% of 62,000 active; inhibition, % at 3 µM;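 active means inhibition above the mean of all tested compounds plus 3 SD, cut at about 40% in these data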;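 further: 0% = stimulated DMSO wells and 100% = 10 µM reference inhibitor 5653914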
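Signal: luciferase luminescence; Material: HEK-293 cells with stable firefly luciferase reporter driven by four HIV NF-kB elements; Probe or stimulus: PMA with ionomycin; Replication: tested once; Times: 1 h compound pretreatment, then 16 h stimulation at 37 °C, 5% CO2; Benchmarks: DMSO and 10 µM reference inhibitor; Evaluation: per-plate % inhibition versus controls.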
Jurkat viability: cytotoxicity toward Jurkat T cells, primary screen, cytotoxicity control, cell-based, Jurkat E6.1, 60K MLSMR library; Jurkat E6.1 viability, ATP luminescence, 48 h; 1.2% of 56,000 active; inhibition, % at 4 µM;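 active means inhibition above the mean inhibition of all tested compounds plus 3 SD, cut at about 28% in these data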
HTR1E antagonist: 5-HT1E receptor antagonists, primary screen, cell-based, HTS; CHO 5-HT1E Ga15 NFAT-bla reporter, FRET, antagonist; inhibition, % at 6 µM; 0.99% of 65,000 active; AID 571, 2007;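 active means inhibition above a set limit, the mean inhibition across every tested compound plus 3 SD, cut at about 29% in these data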;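 further: signal is the 460 over 535 nm emission ratio of beta-lactamase substrate; 0% = agonist plus DMSO wells and 100% = wells without agonist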
5HT1a antag: human 5-HT1a receptor antagonists, primary screen, cell-based, CHO, Ga15 NFAT-bla reporter. 0.68% of 62,000 active. CHO 5-HT1a Ga15 NFAT-bla reporter, antagonist mode. 5-hydroxytryptamine receptor 1A (Homo sapiens), P08908. AID 612, 2007. inhibition, % at 10 µM;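 active means inhibition above the mean of all tested compounds plus 3 SD, cut at about 43% in these data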;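 further: receptor stimulated by 5-CT agonist at 100 nM near EC80; beta-lactamase reporter measured by ratiometric fluorescence of a cleavable substrate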
Starred values were filed as active, the others as inactive; . = not tested or not shown.

SMILES | HTR1A agonist | 5HT1E ag | HEK293 NFkB inh | Jurkat viability | HTR1E antagonist | 5HT1a antag
Cc1cc(C(=O)CSc2nnc(-c3ccco3)o2)c(C)n1CC1COc2ccccc2O1 (configuration not stated) | 30.4* | 0.7 | 18.5 | 6.0 | -1.1 | -0.9
O=C(CSCc1ccc(Cl)cc1)c1ccco1 | -2.2 | -0.5 | 12.7 | . | -0.1 | 1.8
CSc1cccc(NC(=O)COc2ccccc2)c1 | -2.4 | 0.3 | -3.1 | 3.4 | -2.0 | -11.0
Cc1ccc2c(CC(=O)Nc3nc(C)cs3)coc2c1 | -1.8 | -0.5 | 16.9 | . | 7.1 | 28.0
CCCCCOC(=O)Cn1c(SCC(=O)Nc2ccccc2)nc2c1c(=O)[nH]c(=O)n2C | -0.8 | 9.7* | 14.1 | -1.7 | 2.2 | -6.7
CCSc1nnc(NC(=O)c2ccccn2)s1 | 2.3 | 0.0 | -36.0 | 75.7* | 0.3 | 18.3

Bioassay records (PubChem)
